Read-outs that look alike come from different tables or passages of the source.
What was measured:
HCC827 = assay: Growth inhibition assay, HCC827; format: cell-based; details: Homo sapiens, HCC827, 72 h, read-out: GI50 (nmol/L), mean ± SD
NCI-H1781 = assay: Growth inhibition assay, NCI-H1781; format: cell-based; details: Homo sapiens, NCI-H1781, 72 h, read-out: GI50 (nmol/L), mean ± SD
How it was run: (§1)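 Cell lines were STR-authenticated; MCF10A lines stably express mutant HER2. Test compounds were dissolved in DMSO and added to the cells. Growth was assessed 3 days after treatment, and GI50 was derived as the mean of three independent experiments.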

NCI-N87 = assay: Growth inhibition assay, NCI-N87; format: cell-based; details: Homo sapiens, NCI-N87, 72 h, read-out: GI50 (nmol/L), mean ± SD
How it was run: as §1

NCI-H1975 = assay: Growth inhibition assay, NCI-H1975; format: cell-based; details: Homo sapiens, NCI-H1975, 72 h, read-out: GI50 (nmol/L), mean ± SD
BT-474 = assay: Growth inhibition assay, BT-474; format: cell-based; details: Homo sapiens, BT-474, 72 h, read-out: GI50 (nmol/L), mean ± SD
How it was run: as §1

MCF10A_HER2/insYVMA = assay: Growth inhibition assay, MCF10A_HER2/insYVMA; format: cell-based; details: Homo sapiens, 72 h, read-out: GI50 (nmol/L), mean ± SD
How it was run: as §1

NIH/3T3_EGFR vIII = assay: Growth inhibition assay, NIH/3T3_EGFR vIII; format: cell-based; details: 72 h, read-out: GI50 (nmol/L), mean ± SD
[1] = tested on: NCI-H1975 EGFR D770_N771insSVD; assay: Growth inhibition assay, NCI-H1975 EGFR D770_N771insSVD; format: cell-based; details: Homo sapiens, NCI-H1975, 72 h, read-out: GI50 (nmol/L), mean ± SD
[2] = tested on: HER2/HER3 signaling in SK-BR-3 cell line; assay: Western blot of HER2 signaling pathway in SK-BR-3 cells; format: cell-based
NCI-H460 = assay: Growth inhibition assay, NCI-H460; format: cell-based; details: Homo sapiens, NCI-H460, 72 h, read-out: GI50 (nmol/L), mean ± SD
A-431 = assay: Growth inhibition assay, A-431; format: cell-based; details: Homo sapiens, A-431, 72 h, read-out: GI50 (nmol/L), mean ± SD
How it was run: as §1

[3] = in rodents; cited from earlier work

GI50 (HCC827) | GI50 (NCI-H1781) | GI50 (NCI-H1975) | GI50 (BT-474) | GI50 [1] | GI50 (NCI-H460) | GI50 (A-431) | Structure (SMILES) | GI50 (NCI-N87) | GI50 (MCF10A_HER2/insYVMA) | GI50 (NIH/3T3_EGFR vIII) | phosphorylation of HER2, HER3, and their downstream proteins ([2]; SK-BR-3, 30–300 nmol/L) | phosphorylation of HER3 and its downstream targets, AKT and ERK, at 48 h ([2]; SK-BR-3, 30–300 nmol/L, 48 h) | Kp,uu,brain [3] | phosphorylation of HER2, HER3, and their downstream proteins [2] | phosphorylation of HER3 and its downstream targets, AKT and ERK, at 48 h [2]
> 1000 nmol/L | 229 ± 149 nmol/L | > 1000 nmol/L | 8.88 ± 8.19 nmol/L | > 1000 nmol/L | > 1000 nmol/L | > 1000 nmol/L | Cc1cc(Nc2ncnc3ccc(NC4=NC(C)(C)CO4)cc23)ccc1Oc1ccn2ncnc2c1 [Tucatinib, tucatinib] | 12.2 ± 8.6 nmol/L | > 1000 nmol/L | > 1000 nmol/L | inhibited | increased | – | – | –
– | – | – | – | – | – | – | C[C@H]1Oc2cc(cnc2N)-c2c(nn(C)c2C#N)CN(C)C(=O)c2ccc(F)cc21 [lorlatinib] | – | – | – | – | – | 0.21 | – | –
679 ± 211 nmol/L | 576 ± 282 nmol/L | > 1000 nmol/L | – | > 1000 nmol/L | > 1000 nmol/L | 424 ± 29 nmol/L | CS(=O)(=O)CCNCc1ccc(-c2ccc3ncnc(Nc4ccc(OCc5cccc(F)c5)c(Cl)c4)c3c2)o1 [Lapatinib] | 16.7 ± 10 nmol/L | > 1000 nmol/L | > 1000 nmol/L | – | – | – | inhibited | increased
292 ± 187 nmol/L | 15.4 ± 5.9 nmol/L | 236 ± 147 nmol/L | 1.03 ± 0.69 nmol/L | 130 ± 60 nmol/L | 860 ± 67 nmol/L | 35.8 ± 9.7 nmol/L | CCOc1cc2ncc(C#N)c(Nc3ccc(OCc4ccccn4)c(Cl)c3)c2cc1NC(=O)/C=C/CN(C)C [Neratinib, neratinib] | 0.946 ± 0.771 nmol/L | 84.3 ± 9 nmol/L | 114 ± 72 nmol/L | – | – | – | – | –

Reference: paper PMC9899605 (Cancer Science, 2022)
